Test results reported in ChEMBL document CHEMBL5058577, “EUbOPEN Chemogenomics Library 2 (Multiplex)” (2022).

Tested on: U2OS
Assay: Multiplex assay against U2OS
Type: toxicity, cell-based
Conditions: human
Procedure, shortened: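 Per cents of healthy-nucleus cells form the tubulin, mitochondrial-mass and membrane-permeability phenotype values. Live cells were stained at seeding with Hoechst33342, BioTracker Green Microtubule Cytoskeleton Dye, MitoTracker Red and Annexin V Alexa Fluor 680. After compound addition they were imaged on a CQ1 microscope at 37°C and 5% CO2, and CellPathfinder machine-learning gating split them into Hoechst high-intensity objects or normal cells, normal cells into healthy, pyknosed or fragmented nuclei, and pyknosed cells into mitotic or apoptotic.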

[1] = 12 h, 1 µM, compound concentration 1 uM, replicate 1
[2] = 12 h, 1 µM, compound concentration 1 uM, replicate 2
[3] = 12 h, 10 µM, compound concentration 10 uM, replicate 1
[4] = 12 h, 10 µM, compound concentration 10 uM, replicate 2
[5] = 24 h, 1 µM, compound concentration 1 uM, replicate 1
[6] = 24 h, 1 µM, compound concentration 1 uM, replicate 2
[7] = 24 h, 10 µM, compound concentration 10 uM, replicate 1
[8] = 24 h, 10 µM, compound concentration 10 uM, replicate 2
[9] = 48 h, 1 µM, compound concentration 1 uM, replicate 1
[10] = 48 h, 1 µM, compound concentration 1 uM, replicate 2
[11] = 48 h, 10 µM, compound concentration 10 uM, replicate 1
[12] = 48 h, 10 µM, compound concentration 10 uM, replicate 2

CCCCC[C@H](O)/C=C/[C@H]1[C@H](O)CC(=O)[C@@H]1CCCCCCC(=O)O [ALPROSTADIL]
Population Apoptotic (%) [1]: 100% | Population Fragmented Nuclei (%) [1]: 31% | Population Healthy Nuclei (%) [1]: 62% | Population Hoechst High Intensity Objects (%) [1]: 1% | Population Membrane Permeable-Phenotype (%) [1]: 4% | Population Mitochondria Different-Phenotype (%) [1]: 2% | Population Mitotic Cells (%) [1]: 0% | Population Normal (%) [1]: 98% | Population Pyknosed Nuclei (%) [1]: 6% | Population Tubulin-Different-Phenotype (%) [1]: 2% | Total Cell Count [1]: 219 | Population Apoptotic (%) [2]: 77% | Population Fragmented Nuclei (%) [2]: 11% | Population Healthy Nuclei (%) [2]: 81% | Population Hoechst High Intensity Objects (%) [2]: 0% | Population Membrane Permeable-Phenotype (%) [2]: 9% | Population Mitochondria Different-Phenotype (%) [2]: 5% | Population Mitotic Cells (%) [2]: 22% | Population Normal (%) [2]: 100% | Population Tubulin-Different-Phenotype (%) [2]: 6% | Total Cell Count [2]: 132 | Population Apoptotic (%) [3]: 71% | Population Fragmented Nuclei (%) [3]: 23% | Population Healthy Nuclei (%) [3]: 69% | Population Hoechst High Intensity Objects (%) [3]: 1% | Population Membrane Permeable-Phenotype (%) [3]: 1% | Population Mitochondria Different-Phenotype (%) [3]: 0% | Population Mitotic Cells (%) [3]: 28% | Population Normal (%) [3]: 98% | Population Pyknosed Nuclei (%) [3]: 6% | Population Tubulin-Different-Phenotype (%) [3]: 0% | Total Cell Count [3]: 222 | Population Apoptotic (%) [4]: 77% | Population Fragmented Nuclei (%) [4]: 15% | Population Healthy Nuclei (%) [4]: 75% | Population Hoechst High Intensity Objects (%) [4]: 2% | Population Membrane Permeable-Phenotype (%) [4]: 5% | Population Mitochondria Different-Phenotype (%) [4]: 3% | Population Mitotic Cells (%) [4]: 22% | Population Normal (%) [4]: 97% | Population Pyknosed Nuclei (%) [4]: 8% | Population Tubulin-Different-Phenotype (%) [4]: 5% | Total Cell Count [4]: 104 | Population Apoptotic (%) [5]: 91% | Population Fragmented Nuclei (%) [5]: 25% | Population Healthy Nuclei (%) [5]: 65% | Population Hoechst High Intensity Objects (%) [5]: 1% | Population Membrane Permeable-Phenotype (%) [5]: 5% | Population Mitochondria Different-Phenotype (%) [5]: 2% | Population Mitotic Cells (%) [5]: 8% | Population Normal (%) [5]: 98% | Population Pyknosed Nuclei (%) [5]: 9% | Population Tubulin-Different-Phenotype (%) [5]: 3% | Total Cell Count [5]: 263 | Population Apoptotic (%) [6]: 87% | Population Fragmented Nuclei (%) [6]: 14% | Population Healthy Nuclei (%) [6]: 75% | Population Hoechst High Intensity Objects (%) [6]: 0% | Population Membrane Permeable-Phenotype (%) [6]: 8% | Population Mitochondria Different-Phenotype (%) [6]: 4% | Population Mitotic Cells (%) [6]: 12% | Population Normal (%) [6]: 99% | Total Cell Count [6]: 166 | Population Apoptotic (%) [7]: 94% | Population Fragmented Nuclei (%) [7]: 19% | Population Healthy Nuclei (%) [7]: 74% | Population Hoechst High Intensity Objects (%) [7]: 1% | Population Membrane Permeable-Phenotype (%) [7]: 5% | Population Mitochondria Different-Phenotype (%) [7]: 0% | Population Mitotic Cells (%) [7]: 5% | Population Normal (%) [7]: 98% | Population Pyknosed Nuclei (%) [7]: 6% | Population Tubulin-Different-Phenotype (%) [7]: 3% | Total Cell Count [7]: 271 | Population Apoptotic (%) [8]: 100% | Population Fragmented Nuclei (%) [8]: 12% | Population Healthy Nuclei (%) [8]: 76% | Population Hoechst High Intensity Objects (%) [8]: 0% | Population Membrane Permeable-Phenotype (%) [8]: 4% | Population Mitochondria Different-Phenotype (%) [8]: 2% | Population Mitotic Cells (%) [8]: 0% | Population Normal (%) [8]: 99% | Population Pyknosed Nuclei (%) [8]: 10% | Population Tubulin-Different-Phenotype (%) [8]: 1% | Total Cell Count [8]: 131 | Population Apoptotic (%) [9]: 87% | Population Fragmented Nuclei (%) [9]: 22% | Population Healthy Nuclei (%) [9]: 68% | Population Hoechst High Intensity Objects (%) [9]: 2% | Population Membrane Permeable-Phenotype (%) [9]: 4% | Population Mitochondria Different-Phenotype (%) [9]: 2% | Population Mitotic Cells (%) [9]: 12% | Population Normal (%) [9]: 97% | Population Pyknosed Nuclei (%) [9]: 9% | Population Tubulin-Different-Phenotype (%) [9]: 2% | Total Cell Count [9]: 367 | Population Apoptotic (%) [10]: 95% | Population Fragmented Nuclei (%) [10]: 18% | Population Healthy Nuclei (%) [10]: 71% | Population Hoechst High Intensity Objects (%) [10]: 3% | Population Membrane Permeable-Phenotype (%) [10]: 6% | Population Mitochondria Different-Phenotype (%) [10]: 5% | Population Mitotic Cells (%) [10]: 4% | Population Normal (%) [10]: 96% | Population Tubulin-Different-Phenotype (%) [10]: 6% | Total Cell Count [10]: 236 | Population Apoptotic (%) [11]: 88% | Population Fragmented Nuclei (%) [11]: 13% | Population Healthy Nuclei (%) [11]: 76% | Population Hoechst High Intensity Objects (%) [11]: 0% | Population Membrane Permeable-Phenotype (%) [11]: 4% | Population Mitochondria Different-Phenotype (%) [11]: 0% | Population Mitotic Cells (%) [11]: 11% | Population Normal (%) [11]: 99% | Population Pyknosed Nuclei (%) [11]: 10% | Population Tubulin-Different-Phenotype (%) [11]: 3% | Total Cell Count [11]: 362 | Population Apoptotic (%) [12]: 100% | Population Fragmented Nuclei (%) [12]: 11% | Population Healthy Nuclei (%) [12]: 77% | Population Hoechst High Intensity Objects (%) [12]: 2% | Population Membrane Permeable-Phenotype (%) [12]: 6% | Population Mitochondria Different-Phenotype (%) [12]: 1% | Population Mitotic Cells (%) [12]: 0% | Population Normal (%) [12]: 97% | Population Tubulin-Different-Phenotype (%) [12]: 4% | Total Cell Count [12]: 165
